From ChEMBL document CHEMBL1155655 (2000)
In brackets after ≈: the same amount, converted by molar mass. Activity calls are given as the source filed them. No cut-off for these calls is given here.

Experiments:
[1] = tested on: Leishmania donovani; assay: Antileishmanial activity against intracellular Leishmania donovani LV9 infected in C57BL/10ScSn mouse bone marrow-derived macrophages; assay type: functional; details: LV9, read-out: ED50
[2] = Cytotoxicity against C57BL/10ScSn mouse bone marrow-derived macrophages; assay type: cell-based, Macrophage
[3] = tested on: Leishmania major; assay: Antileishmanial activity against promastigotes of Leishmania major LV39 infected in C57BL/10ScSn mouse bone marrow-derived macrophages; assay type: functional, organism-based
Summary of the method: (§1)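 Promastigotes of L. donovani LV9, L. infantum D.SCH (isolated 1995 from an infant visceral leishmaniasis case), L. enriettii and L. major LV39, grown at 25 °C, 5% CO2, humidified, and passaged every 3-4 days. Stocks were kept by animal passage (not L. infantum) and cryopreserved in liquid nitrogen.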

[4] = tested on: Leishmania infantum; assay: Antileishmanial activity against promastigotes of Leishmania infantum D.SCH infected in C57BL/10ScSn mouse bone marrow-derived macrophages; assay type: functional, organism-based
Summary of the method: as §1

[5] = tested on: Leishmania donovani; assay: Antileishmanial activity against extracellular Leishmania donovani LV9 infected in C57BL/10ScSn mouse bone marrow-derived macrophages; assay type: functional; details: LV9, read-out: ED50
[6] = tested on: Leishmania enriettii; assay: Antileishmanial activity against promastigotes of Leishmania enriettii infected in C57BL/10ScSn mouse bone marrow-derived macrophages; assay type: functional; details: read-out: ED50
[7] = tested on: KB; assay: Cytotoxicity against human KB cells; assay type: functional, cell-based
[8] = tested on: A549; assay: Cytotoxicity against human A549 cells; assay type: functional, cell-based
[9] = tested on: MCF7; assay: Cytotoxicity against human MCF7 cells; assay type: functional, cell-based
[10] = tested on: SK-MEL-30; assay: Cytotoxicity against human SK-MEL-30 cells; assay type: functional, cell-based
[11] = Toxicity in brine shrimp; assay type: organism-based; details: artemia, in vivo

Row | SMILES | EC50 ([7]; kb) [µg/mL] | EC50 ([8]; a549) [µg/mL] | EC50 ([9]; mcf7) [µg/mL] | EC50 ([10]; sk-mel-30) [µg/mL] | EC50 ([7]; Homo sapiens, KB) [µg/mL] | EC50 ([8]; Homo sapiens, A549) [µg/mL] | EC50 ([9]; Homo sapiens, MCF7) [µg/mL] | EC50 ([10]; Homo sapiens, SK-MEL-30) [µg/mL] | other results
1 | C=C[C@]1(C)CC[C@]2(C)[C@@H](C1)C(=O)[C@@H](O)[C@@H]1[C@]3(C)CCC[C@@]12OC3=O |  |  |  |  |  |  |  |  | EC50 [1]: 37.2 µg/mL (≈ 112 µM); CC50 [2]: 19.5 µg/mL (≈ 58.7 µM); Activity [3]: inactive; Activity [4]: inactive; EC50 [5]: 10.3 µg/mL (≈ 31 µM); EC50 [6]: > 50 µg/mL
2 | C/C=C\C(=O)O[C@@H]1[C@@H](O)[C@H]2O[C@@H]3C=C(C)CC[C@]3(C)[C@]1(C)[C@]21CO1 [8-DIHYDROTRICHOTHECINOL A] | 0.1 (≈ 0.299 µM) | 0.11 (≈ 0.329 µM) | 0.11 (≈ 0.329 µM) | 0.11 (≈ 0.329 µM) |  |  |  |  | 
3 | CC(=O)OC[C@]12O[C@]34C=C(C)C(=O)C[C@]3(C)[C@@]1(C)[C@H](O)C[C@H]2O4 [13-ACETOXYLOUKACINOL A] |  |  |  |  | 13.6 (≈ 42.2 µM) | 26.6 (≈ 82.5 µM) | 15.9 (≈ 49.3 µM) | 18 (≈ 55.8 µM) | 
4 | CC1=C[C@]23O[C@@H]4C[C@@H](O)[C@](C)([C@@]2(C)CC1=O)[C@]4(CO)O3 [LOUKACINOL A] |  |  |  |  | 13.9 (≈ 49.6 µM) | 21.4 (≈ 76.3 µM) | 15.8 (≈ 56.4 µM) | 16.4 (≈ 58.5 µM) | 
5 | CC1=C[C@]23O[C@@H]4CC[C@](C)([C@@]2(C)CC1=O)[C@]4(CO)O3 [LOUKACINOL B] |  |  |  |  | 11.8 (≈ 44.6 µM) | 15.2 (≈ 57.5 µM) | 13.3 (≈ 50.3 µM) | 13.6 (≈ 51.5 µM) | 
6 | C/C=C\C(=O)O[C@@H]1[C@@H](O)[C@H]2O[C@@H]3C=C(C)C(=O)C[C@]3(C)[C@]1(C)[C@]21CO1 [TRICHOTHECINOL A] | 0.014 (≈ 0.0402 µM) | 0.021 (≈ 0.0603 µM) | 0.014 (≈ 0.0402 µM) | 0.013 (≈ 0.0373 µM) |  |  |  |  | LC50 [11]: 0.52 µg/mL (≈ 1.49 µM)
7 | C/C=C\C(=O)O[C@@H]1C[C@H]2O[C@@H]3C=C(C)C(=O)C[C@]3(C)[C@]1(C)[C@]21CO1 [TRICHOTHECIN] | 35 (≈ 105 µM) | 16 (≈ 48.1 µM) | 19 (≈ 57.2 µM) | 14 (≈ 42.1 µM) |  |  |  |  | LC50 [11]: 2.2 µg/mL (≈ 6.62 µM)
8 | CC1=C[C@H]2O[C@@H]3C[C@@H](O)[C@](C)([C@@]2(C)CC1=O)[C@]31CO1 [TRICHOTHECOLONE] | 10.6 (≈ 40.1 µM) | 7.1 (≈ 26.9 µM) | 10.6 (≈ 40.1 µM) | 8.6 (≈ 32.5 µM) |  |  |  |  | 
